# CYP2C19 inh: inhibitors of human CYP2C19; P33261; CYP2C19 Supersomes, luciferin-H EGE luminescence, 30 min; inhibition, % at 5 µM; 96,000 tested, 21% active; AID 778;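 active means CYP2C19 inhibition above a set limit at 5 µM in the primary screen, cut at about 50% in these data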
# CYP2C19 activ: activators of human cytochrome P450 2C19; P33261; recombinant CYP2C19, luciferin-H EGE luminescence; active compounds read high; 0 = fully inhibited enzyme, 1 = untreated enzyme; activation factor at 5 µM; 96,000 tested, under 10 active; AID 1025;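 active means activation factor of at least 2 at 5 µM in the primary screen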
# CYP2C9 act: activators of human CYP2C9; P11712; recombinant CYP2C9, luciferin-H conversion, luminescence; active compounds read high; factor 1 = untreated enzyme, 0 = blocked; activation factor at 5 µM; 96,000 tested, 1.4% active; AID 1024;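 active means activation factor of 2 or more for CYP2C9 at a 5 µM dose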
# Rev-RRE block: inhibitors of HIV-1 Rev-RRE RNA interaction | 97,000 tested, 0.79% active | inhibition, % at 8 µM | P05866 | Rev peptide-RRE RNA binding, FRET;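 active means inhibition above the screen-wide mean plus 3 SD, cut at about 35% in these data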
# Target sequence (P05866 whole entry, looked up): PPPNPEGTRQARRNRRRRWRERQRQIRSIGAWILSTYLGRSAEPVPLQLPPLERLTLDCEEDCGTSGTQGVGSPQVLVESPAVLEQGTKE
#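 Assay system: Rev peptide and RRE RNA, both fluorescently labelled; times: 5 min preincubation and 15 min binding, 25 °C; detection: FRET, ex 480 nm, em 540 and 671 nm; read-out basis: % inhibition from 671/540 nm acceptor-to-donor ratio, scaled between controls; benchmarks: DMSO low control, neomycin B high control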
# Cav32 inh: human Cav3.2 channel inhibition, primary screen | O95180 | Cav3.2-expressing cells, Fluo-4 calcium fluorescence FDSS; active compounds read low | 100,000 tested, 4% active | B-score at 10 µM | AID 449739;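 active means single-dose well whose peak fluorescence ratio is a statistical outlier from its plate by either plate-standardised score or position-corrected B-score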
# CYP2C9 inhib: blocks human cytochrome P450 2C9 | CYP2C9 Supersomes, luciferin-H conversion, luminescence | 96,000 tested, 20% active | AID 777 | inhibition, % at 5 µM | P11712;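 active means blocking of liver enzyme CYP2C9 beyond about 50% at 5 µM, limit read from the data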
# Hits are given with their value; – = inactive; · = no result shown. This is a sample that favours compounds with a hit; in the whole collection about 27% have one here.
SMILES,CYP2C19 inh,CYP2C19 activ,CYP2C9 act,Rev-RRE block,Cav32 inh,CYP2C9 inhib
Cc1cc(NC(=O)C(C)(C)C)no1,–,–,–,–,–,–
CCCC[n+]1ccn(-c2nc3ccccc3nc2[N-]S(=O)(=O)c2ccc(C)cc2)c1,–,–,–,–,·,72
CCOc1ccc(NC(=O)CNC(=O)c2cn(-c3ccccc3OC)c(=O)c3ccccc23)cc1,85.8,–,–,–,–,87.8
Cc1ccc2c(SCC(=O)NCc3ccco3)nc(-c3ccc(F)cc3)nc2c1,–,–,–,–,–,89
O=C(CCCn1c(SCC(=O)c2ccc(F)cc2)nc2ccccc2c1=O)NCc1ccccc1,71,–,–,–,–,90
Cc1cc(NC2CCCCC2)nc(-c2ccccc2O)n1,–,–,–,–,–,57
Cn1c(CN2CCN(c3ccc(Cl)cc3)CC2)nc2ccccc21,64,–,–,–,–,–
Cc1cc(-c2nc3ncccc3o2)ccc1NC(=O)CC(C)C,–,–,–,–,–,–
CCOC(=O)C(=O)Nc1ccccc1C(=O)Nc1ccc(OC)cc1,–,–,–,–,–,52.1
CCOC(=O)N1CCC(NC(=O)C2CCN(S(=O)(=O)c3cccc4cccnc34)CC2)CC1,–,–,–,·,–,–
CC(=O)N1CCN(c2ccc(Oc3nnnn3-c3ccccc3)cc2)CC1,–,–,–,–,–,–
CCC(=O)Nc1ccccc1C(=O)OCC(=O)c1ccccc1,73,–,–,–,–,91
Cc1ccn2c(-c3csc(NCc4ccccc4)n3)c(C)nc2c1,·,·,·,–,–,·
CCOc1cc(C(=O)Nc2c3c(nn2C(C)(C)C)CS(=O)C3)cc(OCC)c1OCC (stereo unspecified),·,·,·,–,–,·
Clc1ccccc1-c1nnc2sc(C3COc4ccccc4O3)nn12 (stereo unspecified),86,–,–,–,–,87
Cc1ccc(S(=O)(=O)n2nc(OC(=O)c3c(-c4ccccc4Cl)noc3C)cc2N)cc1,–,–,–,–,-7.4,93
CC(C)(C)c1ccc(C(=O)N2CCC(C(=O)NCC3CCCO3)CC2)cc1 (stereo unspecified),–,–,–,–,·,–
CCOC(=O)CC1C(=O)NCCN1S(=O)(=O)c1cc(Cl)c(Cl)cc1Cl (stereo unspecified),62,–,–,–,–,–
O=C(C1CC(=O)N(c2ccccc2)C1)N1CCN(C2=NS(=O)(=O)c3ccccc32)CC1 (stereo unspecified),–,–,–,–,–,–
O=C(CN(C1CCCCC1)C1CCCCC1)N1CCc2ccccc2C1,76,–,–,–,-5.8,65
O=C(c1ccc(S(=O)(=O)N2CCOCC2)cc1)N1CCN(c2ccccc2F)CC1,–,–,–,–,–,–
CC(C)Oc1ccc(NC(=O)Oc2ccccc2)cc1,–,–,–,–,–,–
COC(=O)c1ccc(NC(=O)CSc2nnc(COc3ccccc3)n2C)cc1,–,–,–,–,–,–
COc1ccc(C2=CC(c3ccc(F)cc3)n3nnnc3N2)cc1 (stereo unspecified),52,–,–,·,·,93
CCC(C)OC(=O)C1=C(C)NC2=C(C(=O)C(C(=O)OC)C(C)C2)C1c1ccc(N(C)C)cc1 (stereo unspecified),–,–,–,–,–,–
SMILES,CYP2C19 inh,CYP2C19 activ,CYP2C9 act,Rev-RRE block,Cav32 inh,CYP2C9 inhib
CCN(CC)S(=O)(=O)c1cccc(S(=O)(=O)N2CCCCC2)c1,–,–,–,–,–,53
O=c1c2ccccc2nc(-c2ccccc2)n1CCCn1ccnc1,71.6,–,–,–,–,69.7
Cc1nnc(SCC(=O)NC(C)c2ccccc2)[nH]c1=O (stereo unspecified),–,–,–,·,–,–
CCCc1cc(C(=O)NNC(=S)NC(C)c2ccccc2)cs1 (stereo unspecified),81,–,–,–,–,–
CCOc1ccccc1NC(=O)CSc1ncnc2c1oc1ccccc12,–,–,–,–,–,85
COC(=O)C1=C(C(=O)OC)[C@@H]2N(Cc3ccccc3)c3ccccc3[C@@]23C[C@@H](CO)N(C(=O)NC2CCCC2)C3=N1,·,·,·,·,–,·
CC1(c2nnc(-c3cccc(Cl)c3)o2)CC(c2ccc(C#N)cc2)=NO1 (stereo unspecified),·,·,·,·,–,·
c1ccc(NC(=NCc2ccco2)c2ccccc2)cc1,–,–,–,–,–,–
COc1ccc(CCN(Cc2nc3ccccc3c(=O)[nH]2)C(=O)c2ccco2)cc1,–,–,–,–,–,57
